Bioassay records: PubChem, several laboratories
GalR3 antag: blocks the human galanin receptor 3. inhibition, % at 3 µM. hit rate 0.44% among 360,000. O60755. HEK293 GalR3-CNG cAMP membrane potential fluorescence; galR3 body fused to GalR1 C-terminus;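 active means inhibition above the screen-wide average plus 3 SD, cut at about 13% in these data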;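 further: forskolin and galanin both at EC90 stimulate the cells; cAMP rise reported by CNG channel membrane potential dye signal; 0% = forskolin plus galanin with DMSO and 100% = forskolin alone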
Target sequence (O60755 1-299 limits assumed): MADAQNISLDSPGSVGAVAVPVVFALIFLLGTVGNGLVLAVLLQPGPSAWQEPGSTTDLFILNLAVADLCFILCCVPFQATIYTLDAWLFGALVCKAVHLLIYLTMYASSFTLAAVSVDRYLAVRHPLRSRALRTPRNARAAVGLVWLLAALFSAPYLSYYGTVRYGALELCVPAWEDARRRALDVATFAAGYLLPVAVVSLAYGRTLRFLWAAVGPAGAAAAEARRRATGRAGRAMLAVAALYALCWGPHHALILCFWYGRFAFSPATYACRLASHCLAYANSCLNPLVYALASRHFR
NR2E3 ag-1: agonists of human NR2E3 nuclear receptor | AID 602229 | inhibition of corepressor binding, % at 3.98 µM | hit rate 0.35% among 360,000 | Q9Y5X4 | CHO-S Gal4-NCOR/VP16-NR2E3 two-hybrid, luciferase;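 active means inhibition above the mean of all tested compounds plus 3 SD, cut at about 70% in these data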;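 further: 0% = DMSO with NR2E3 transfected cells and 100% = cells lacking NR2E3 construct; higher means lower luciferase signal from less NR2E3 corepressor binding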
MsrA inh: bovine MsrA inhibition; purified bovine MsrA, absorbance read-out; inhibition, % at 15.5 µM; hit rate 0.75% among 360,000; AID 651718; in the data active means inhibition above about 4.5%;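 further: 0% = vehicle wells with enzyme and 100% = reference inhibitor wells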
NadD inh: NadD (S. aureus) enzyme inhibition; purified NadD enzyme, colorimetric absorbance read-out; inhibition, % at 20 µM; hit rate 0.78% among 360,000; AID 602399; in the data active means inhibition above about 26%
MsrA act: activators of bovine methionine sulfoxide reductase A. purified bovine MsrA, absorbance read-out. activation, % at 10.6 µM. hit rate 0.3% among 360,000. AID 602163; in the data active means activation above about 7.5%;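 further: 0% = vehicle and 100% = reference activator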
NR2E3 ag-2: NR2E3 (human) agonism; hit rate 0.12% among 320,000; Q9Y5X4; inhibition of corepressor binding, % at 4.78 µM; GST-NR2E3/biotin-RetCOR TR-FRET, 1536-well;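 active means percent inhibition above the cutoff of mean plus 3 SD of all tested compounds, set per screening campaign, cut at about 20% in these data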;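 further: 0% = DMSO wells and 100% = biotin wells as full block of FRET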
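System: GST-tagged NR2E3 plus biotinylated RetCOR corepressor; Buffer or medium: pH 7.5 Tris-based buffer; Probe or stimulus: RetCOR corepressor, biotinylated, 7 nM; Doses: compound at 4.8 µM, single dose; Schedule: 5 h incubation at 4 °C; Technique: time-resolved FRET; Evaluation: percent inhibition of TR-FRET ratio; Replication: one well per compound, singlicate testing.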
NadD inh conf: confirmation of Staphylococcus aureus NadD inhibitors; shares compounds with NadD inh; purified S. aureus NadD, colorimetric enzyme assay; inhibition, % at 20 µM; hit rate 13% among 2,000; AID 624309; in the data active means inhibition mostly above about 42%, no sharp cut-off; inactive means mostly below about 42%
Numbers without * were called inactive; . = no result given. An excerpt weighted towards active compounds, which were near 2.5% of everything screened.

SMILES	GalR3 antag	NR2E3 ag-1	MsrA inh	NadD inh	MsrA act	NR2E3 ag-2	NadD inh conf
CCOc1ccc(N(CC)S(=O)(=O)c2c(C)[nH]c(=O)[nH]c2=O)cc1	-6	1	-1	-7	-1	-1	.
Cc1ccc2nc(/C(C#N)=C\c3ccc(Oc4ccc([N+](=O)[O-])cn4)cc3)[nH]c2c1	2	-30	0	36*	-12	0	12
O=C(c1cccs1)N1CCN(c2nc3c(F)cc(F)cc3s2)CC1	-2	-12	0	-5	-2	2	.
Nc1ccc2cccc(O)c2c1	-5	-58	0	41*	-8	.	29
O=[N+]([O-])c1ccc(N2CCN(S(=O)(=O)c3ccc(Cl)cc3)CC2)cc1NCc1cccnc1	0	22	1	32*	-9	0	23
CS(=O)(=O)N1CCC(C(=O)NNC(=O)Nc2ccc(F)c(Cl)c2)CC1	-2	1	0	-1	-8	11	.
O=C1N[C@@H](Cc2ccccc2)COC(=O)[C@H](Cc2ccc(F)cc2)CC/C=C/C[C@@H]1CC(=O)N(CCO)Cc1ccccc1	-5	19	0	-1	0	.	.
S=c1[nH]nc(-c2cc(-c3ccccc3)n[nH]2)n1/N=C/c1ccc(Br)s1	-6	27	1	43*	0	2	42
CCCN(CC(=O)Nc1ccccc1C)C(=O)c1ccc(S(=O)(=O)N2CCCC2)cc1	-3	-27	2	-3	0	2	.
O=C(CCl)Nc1ncc(S(=O)(=O)c2ccc([N+](=O)[O-])cc2)s1	-5	-38	1	0	0	.	.
CN(C)/C=C(\C#N)C(=O)Nc1ccccc1	-1	-40	0	-3	7	2	.
COc1ccccc1NS(=O)(=O)c1ccc(N/N=C/c2c(C)nn(-c3ccccc3)c2N2CCCC2)c([N+](=O)[O-])c1	-9	-9	-1	38*	-4	1	14
COc1ccc(/C=N/NC(=O)CSc2n[nH]c(=O)[nH]c2=O)cc1	1	-24	-1	-5	-1	-1	.
Cc1cc(N/C=C/C(=O)c2ccc(Br)cc2)no1	0	-23	0	1	-5	7	.
FC(F)(F)c1cccc(NC(=S)N2CCN(c3ccccn3)CC2)c1	-6	-17	0	-3	-1	4	.
Cc1ccc(CN2C(=O)C(Cc3ccccc3)Nc3ncnc(N4CCN(c5ccccc5)CC4)c32)cc1 (stereo not given)	2	21	2	28*	-1	1	10
Cc1cc(C)c(Nc2n[nH]c(=S)s2)cc1C	-6	-27	0	44*	6	.	46
CCCOc1ccc(C(=O)N/N=C/c2ccc(-c3ccc(S(=O)(=O)Nc4ncccn4)cc3)o2)cc1	-5	-26	4	32*	-1	0	49*
CCOC(=O)c1cc2c(=O)n3ccccc3nc2n(Cc2ccco2)c1=NC(=O)c1ccc(OC)cc1	-8	-8	0	32*	-3	-3	7
Cc1cc(=O)[nH]c(N/N=C/c2ccc(F)cc2)n1	-9	-3	2	-7	2	.	.
COc1ccc(C2CC(c3ccccc3)=NN2C(=O)COC(=O)/C=C/c2ccc(O)c(OC)c2)cc1 (stereo not given)	-7	-2	2	46*	-8	2	15
CCC(Oc1ccccc1)C(=O)Nc1nnc(S(=O)(=O)Nc2ccccc2)s1 (stereo not given)	3	2	-1	-6	-7	6	.
O=C(Nc1ccc(Cl)c(Cl)c1)Nc1nnc(-c2ccncc2)s1	2	-24	-1	61*	-4	1	9
Cc1[nH]n(-c2ccccc2)c(=O)c1/C=N/NC(=O)c1cccc([N+](=O)[O-])c1	-3	-20	0	6	-2	6	.
CCc1cc2c(cc3c(=O)n(CC(=O)NCCCN4CCCCCC4)nc(CC)n32)s1	-2	8	1	31*	-1	-1	-13
